Measurements of several laboratories.
Lines come from different studies, so protocols differ.
CDK7 with cyclin H: Cyclin-dependent kinase 7, with cyclin H (CDK7, Homo sapiens, UniProt P50613)
PDE4D: 3',5'-cyclic-AMP phosphodiesterase 4D (PDE4D, Homo sapiens, UniProt Q08499)
F2: Prothrombin (F2, Homo sapiens, UniProt P00734)
MEP1B: Meprin A subunit beta (MEP1B, Homo sapiens, UniProt Q16820)
HDAC6: Protein deacetylase HDAC6 (HDAC6, Homo sapiens, UniProt Q9UBN7)
GRM7: Metabotropic glutamate receptor 7 (GRM7, Homo sapiens, UniProt Q14831)
Dihydroorotate dehydrogenase, mitochondrial, putative: Dihydroorotate dehydrogenase, mitochondrial, putative (Plasmodium vivax, UniProt A5K1N1)
KCNK9: Potassium channel subfamily K member 9 (KCNK9, Homo sapiens, UniProt Q9NPC2)

For `NC(=O)c1cccc(-c2cccc(OC(=O)NC3CCCCC3)c2)c1`, the IC50 was 39 nM (Liver carboxylesterase 1 (CES1, Homo sapiens, UniProt P23141); enzyme activity; inhibitor).
With `C=CC(=O)Nc1ccc(N2CCC[C@@H](Nc3ncc(Cl)c(-c4c[nH]c5ccccc45)n3)C2)c(F)c1` the IC50 was 318 nM (CDK7 with cyclin H; enzyme activity; inhibitor; FRET).
`COc1ccc([C@@H]2CN(C(=O)[C@@H](O)CO)C[C@@]2(C)[C@@H](C)O)cc1OC1CN(c2ccc(C)cn2)C1` has an IC50 of 0.14 nM (PDE4D; enzyme activity; inhibitor).
`COc1cc(NCC(=O)Nn2c(C)nc3ccc(Cl)cc3c2=O)cc(OC)c1OC` has an IC50 of 63500 nM (F2; enzyme activity; inhibitor).
The IC50 of `COc1ccc2c(Oc3ccc4c(C(=O)Nc5ccccc5N)cccc4c3)ccnc2c1` is reported as > 500 nM (Tyrosine-protein kinase SYK (SYK, Homo sapiens, UniProt P43405); enzyme activity; inhibitor).
The IC50 of `O=C(CCN(Cc1cccnc1)Cc1ccc2c(c1)OCO2)NO` is reported as 9650 nM (MEP1B; enzyme activity; inhibitor).
For `Nc1ccc(-c2ccncc2)cc1NC(=O)N1CCCC1`, the IC50 was > 33300 nM (HDAC6; enzyme activity; inhibitor).
`COc1ccc(-c2coc(-c3cc(OC(F)(F)F)ccc3-n3cncn3)n2)cc1OC` has an IC50 of > 10000 nM (GRM7; calcium signal; antagonist).
For `Cc1nc2ccc(Br)cc2c(=O)n1/N=C/c1ccc(C(=O)O)cc1`, the IC50 was 48600 nM (F2; enzyme activity; inhibitor).
With `CC(C)C[C@H](NC(=O)[C@H]1O[C@@H]1C(=O)O)C(=O)NCCCCN=C(N)N` the IC50 was 30.9 nM (Calpain-1 catalytic subunit (CAPN1, Homo sapiens, UniProt P07384); enzyme activity; inhibitor).
With `COc1cc2c(NC3CCN(C)CC3)nc(N3CCCN(C)CC3)nc2cc1OCCCCCCN(C)C` the IC50 was 1500 nM (Histone-lysine N-methyltransferase EHMT2 (EHMT2, Homo sapiens, UniProt Q96KQ7); enzyme activity; inhibitor).
`O=C(CCN(Cc1ccc(Cl)cc1F)Cc1ccc(Cl)c(O)c1F)NO` has an IC50 of 274 nM (MEP1B; enzyme activity; inhibitor).
With `OCc1ccc2c(c1C#Cc1ccc(O)cc1)C(c1ccc(O)cc1)(c1ccc(O)cc1)c1cc(O)ccc1-2` the IC50 was 267 nM (PDE4D; enzyme activity; inhibitor).
For `Cc1nc(NC2CCc3cc(Br)ccc3C2)c2c(C)noc2n1` (stereo not drawn), the IC50 was 150 nM (Dihydroorotate dehydrogenase, mitochondrial, putative; enzyme activity; inhibitor; absorbance).
With `Cc1cn([C@H]2C[C@H](N=[N+]=[N-])[C@@H](CO)O2)c(=O)[nH]c1=O` the IC50 was 12200 nM (Gag-Pol polyprotein, reverse transcriptase (gag-pol, Human immunodeficiency virus type 1 group M subtype B, UniProt P04585); enzyme activity; inhibitor; ELISA).
`Cc1nc2ccccc2c(=O)n1NC(=O)CSc1nc2ccccc2c(=O)n1-c1ccccc1` has an IC50 of 5010 nM (F2; enzyme activity; inhibitor).
`Cc1nc(NC2CCc3cc(Cl)ccc3C2)c2c(C)noc2n1` (stereo not drawn) gave an IC50 of 58 nM (Dihydroorotate dehydrogenase, mitochondrial, putative; enzyme activity; inhibitor; absorbance).
`O=c1cc(-c2ccccc2)oc2ccc3ccccc3c12` has an IC50 of 2970 nM (CDK7 with cyclin H; enzyme activity; inhibitor; ADP detection).
With `C[C@@H]1O[C@H](OP(=O)(O)OP(=O)(O)OC[C@H]2O[C@@H](n3cnc4c(=O)[nH]c(N)nc43)[C@H](O)[C@@H]2O)[C@@H](F)[C@H](O)[C@@H]1O` the IC50 was ~2500 nM (Alpha-(1,3)-fucosyltransferase 7 (FUT7, Homo sapiens, UniProt Q11130); cell-free assay).
With `O=C(CCN(Cc1ccc2c(c1)OCO2)Cc1ccc(Cl)cc1F)NO` the IC50 was 960 nM (MEP1B; enzyme activity; inhibitor).
`CC#Cc1cncc(-c2ccc3c(c2)[C@@]2(N=C(C)C(N)=N2)[C@]2(CC[C@H](OC)CC2)C3)c1` has an IC50 of 16100 nM (Cathepsin D (CTSD, Homo sapiens, UniProt P07339); enzyme activity; inhibitor).
`CCc1ccc(/C=N/n2c(C)nc3ccc(C)cc3c2=O)s1` has an IC50 of 269000 nM (F2; enzyme activity; inhibitor).
With `COCCOC(=O)C1=C(C)NC(C)=C(C(=O)OC(C)C)C1c1cccc([N+](=O)[O-])c1` (stereo not drawn) the IC50 was 17500 nM (Potassium channel subfamily K member 18 (KCNK18, Homo sapiens, UniProt Q7Z418); ion flux; inhibitor).
With `N#Cc1nc(NCc2cccc(-c3cc4ccccc4n3S(=O)(=O)c3ccccc3)c2)c2ncn(CCCO)c2n1` the IC50 was > 15000 nM (Cathepsin B-like cysteine protease (Trypanosoma brucei, UniProt Q6R7Z5); enzyme activity; inhibitor).
`COc1ccc(C2=NN(C3CCCCCC3)C(=O)[C@@H]3CC=CC[C@H]23)cc1-c1ccc(C(=O)NCC(N)=O)cc1` (relative stereo) has an IC50 of 251 nM (PDE4D; enzyme activity; inhibitor).
With `O=C(N[C@@H](Cc1c[nH]c2ccccc12)C(=O)O)c1ccc(Cl)cc1` the IC50 was > 25100 nM (Free fatty acid receptor 3 (FFAR3, Homo sapiens, UniProt O14843); calcium signal; antagonist).
`COc1cc(/C=N/n2c(C)nc3ccc(C)cc3c2=O)ccc1OCc1ccccc1` gave an IC50 of 26600 nM (F2; enzyme activity; inhibitor).
`CCCON(Cc1ccc(C(=O)NO)cc1)C(=O)Nc1ccc(N(C)C)cc1` gave an IC50 of 22 nM (HDAC6; enzyme activity; inhibitor; fluorescence).
`O=C(O)[C@H]1O[C@@H](O[C@H]2[C@H](O)[C@@H](NS(=O)(=O)O)[C@@H](OCCNS(=O)(=O)O)O[C@@H]2COS(=O)(=O)O)[C@H](O)[C@@H](O)[C@@H]1O[C@H]1O[C@H](COS(=O)(=O)O)[C@@H](O)[C@H](O)[C@H]1NS(=O)(=O)O` gave an IC50 of > 2000 nM (Coagulation factor X (F10, Bos taurus, UniProt P00743); enzyme activity; inhibitor; absorbance).
`CCOCc1nc(O)c(-c2nnc(Cc3ccc(Cl)cn3)o2)c(O)c1-c1c(OC)cccc1OC` has an IC50 of > 30000 nM (5-hydroxytryptamine receptor 1B (HTR1B, Homo sapiens, UniProt P28222); ligand displacement; radioligand).
The IC50 of `COc1ccc(-c2noc(-c3cc(Cl)ccc3-n3cncn3)n2)c(F)c1OC` is reported as > 30000 nM (GRM7; calcium signal; antagonist).
`Cc1nc2ccccc2n1Cc1cc(F)c(C(=O)NO)c(F)c1` gave an IC50 of 946 nM (HDAC6; enzyme activity; inhibitor).
`O=c1cc(-c2ccccc2)oc2c1ccc1ccccc12` gave an IC50 of > 100000 nM (CDK7 with cyclin H; enzyme activity; inhibitor; ADP detection).
`Cc1nc2ccccc2n1Cc1nc(C(=O)NO)co1` has an IC50 of 3710 nM (HDAC6; enzyme activity; inhibitor).
With `CC(C)(C)n1nc(-c2ccc3nc(OC4CC4)ccc3c2)c(C(N)=O)c1N` the IC50 was > 10000 nM (Mitogen-activated protein kinase 1 (MAPK1, Homo sapiens, UniProt P28482); cell-free assay).
The IC50 of `Cc1nc(Nc2ccc(C(F)(F)F)cc2)c2c(C(F)(F)F)noc2n1` is reported as 76 nM (Dihydroorotate dehydrogenase, mitochondrial, putative; enzyme activity; inhibitor; absorbance).
`CC(C)=CCC[C@@H](C)c1ccc(C)c(O)c1` has an IC50 of 42100 nM (UDP-glucuronosyltransferase 2B7 (UGT2B7, Homo sapiens, UniProt P16662); enzyme activity; inhibitor; 1 h).
With `O=C1NC(=O)/C(=C/c2ccc(OCCNc3nc4c(cnn4C4CCCC4)c(=O)[nH]3)c(F)c2)S1` the IC50 was 495 nM (PDE4D; enzyme activity; inhibitor).
`COC(=O)C1=C(C)NC(C)=C(C(=O)OCCN(C)Cc2ccccc2)C1c1cccc([N+](=O)[O-])c1` (stereo not drawn) has an IC50 of > 30000 nM (KCNK9; ion flux; inhibitor).
The IC50 of `CCCC[C@H](NC(=O)C1CN(C)C1)c1ncc(-c2cc3ccccc3nc2OC)[nH]1` is reported as 1100 nM (HDAC6; enzyme activity; inhibitor).
With `C=CC(=O)Nc1ccc(N2CCC[C@@H](Nc3ncc(Cl)c(-c4c[nH]c5ccccc45)n3)C2)cc1C` the IC50 was 197 nM (CDK7 with cyclin H; enzyme activity; inhibitor; FRET).
`CCOC(=O)C1=C(C)NC(C)=C(C(=O)OC)C1c1cccc([N+](=O)[O-])c1` (stereo not drawn) gave an IC50 of > 30000 nM (KCNK9; ion flux; inhibitor).
